Results reported in ChEMBL document CHEMBL1135455, “3-Aminopyrrolidinone farnesyltransferase inhibitors: design of macrocyclic compounds with improved pharmacokinetics and excellent cell potency” (J Med Chem, 2002).

How the values were obtained:
[1] = biological target: T1, Protein farnesyltransferase (Homo sapiens, UniProt P49354+P49356); assay: Inhibition of Farnesyltransferase at 10 pM enzyme concentration
[2] = biological target: T1, Protein farnesyltransferase; assay: Inhibition of human farnesyltransferase in an enzyme assay.
[3] = biological target: T1, Protein farnesyltransferase; assay: Inhibition of HDJ2 farnesylation in PSN-1 cells over 7 hr assay in the presence of 50% human serum.; assay type: functional, cell-based
[4] = Pharmacokinetic data at 0.5 mg/kg dose given to dogs intravenously.; assay type: ADME, organism-based, Canis lupus familiaris; set-up: dose 0.5 mg/kg, route intravenous; details: dog, iv; for half-life / Vd: in vivo; for Vd: read-out: Vdss; for clearance: plasma, read-out: Clp
In short: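 Compound was given intravenously in DMSO to two dogs, in some cases as a mixture with five other compounds. Plasma levels were measured by LC-MS.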

[5] = biological target: T1, Protein farnesyltransferase; assay: Inhibition of HDJ2 farnesylation in PSN-1 cells over 7 hr assay; assay type: functional, cell-based
[6] = biological target: T2, Protein farnesyltransferase (Rattus norvegicus, UniProt Q02293+Q04631); assay: Inhibition of Farnesyltransferase in cells, evaluated in a radiotracer assay for farnesyltransferase inhibition (CRAFTI), in cultured H-ras-transformed Rat cells
[7] = biological target: T3, Cytochrome P450 3A4 (Homo sapiens, UniProt P08684); assay: (§1) Inhibition of human Cytochrome P450 3A4 by macrocycles
[8] = biological target: Geranylgeranyl transferase type I (Homo sapiens, UniProt P49354+P53609); assay: Inhibitory activity against geranylgeranyl transferase; assay type: protein-complex assay
[9] = suboptimal plasma half-life caused a10% prolongation of QTc interval in dogs at a plasma level of […]; assay type: ADME, organism-based, Canis lupus familiaris; details: dog
[10] = Pharmacokinetic data for dose given to dogs intravenously (oral PK study in parentheses); assay type: ADME, organism-based, Canis lupus familiaris; details: dog, in vivo
In short: (§2)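 Dogs, two per compound, dosed intravenously in DMSO or orally as a 0.5% methocellulose suspension. Some compounds were given intravenously as a cassette with five other compounds. Plasma levels were quantitated by LCMS.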

[11] = Oral bioavailability of active FTIs in dogs; assay type: ADME, organism-based, Canis lupus familiaris; details: dog, in vivo
[12] = Pharmacokinetic data at 1 mg/kg dose given to dogs intravenously; assay type: ADME, organism-based, Canis lupus familiaris; set-up: dose 1 mg/kg, route intravenous; details: dog, iv
In short: as §2

[13] = biological target: T2, Protein farnesyltransferase; assay: Inhibition of Farnesyltransferase in H-ras-transformed Rat cells by radiotracer assay (CRAFTI)
[14] = biological target: T1, Protein farnesyltransferase; assay: Inhibition of HDJ2 farnesylation in PSN-1 cells over 7 hr assay in the presence of 50% human serum; assay type: functional, cell-based
[15] = biological target: T1, Protein farnesyltransferase; assay: Inhibition of Farnesyltransferase at 10 pM enzyme concentration; remark: listed apart in the source
[16] = Bioavailability in dog (dose 1 mg/kg i.v.); details: in vivo, iv
[17] = Clearance in dog (dose 1 mg/kg i.v.); details: plasma, iv
[18] = biological target: T3, Cytochrome P450 3A4; assay: as §1; assay type: ADME
In short: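 Pooled liver microsomes, dog (7) or human (8, 9), at 0.25 mg protein/mL were incubated 10 min with 75 µM testosterone and an NADPH-generating system, with or without compound (0.05-100 µM). 6β-Hydroxytestosterone was quantified by LC-MS/MS against a cortisone internal standard. IC50 was taken from product formed relative to the control incubation.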

[19] = biological target: T3, Cytochrome P450 3A4; assay: Inhibition of dog Cytochrome P450 3A by macrocycles
[20] = biological target: Voltage-gated inwardly rectifying potassium channel KCNH2 (Homo sapiens, UniProt Q12809); assay: Inflection point affinity for binding to K+ channel HERG.; details: IP
Sequence of Voltage-gated inwardly rectifying potassium channel KCNH2 (Q12809 whole entry): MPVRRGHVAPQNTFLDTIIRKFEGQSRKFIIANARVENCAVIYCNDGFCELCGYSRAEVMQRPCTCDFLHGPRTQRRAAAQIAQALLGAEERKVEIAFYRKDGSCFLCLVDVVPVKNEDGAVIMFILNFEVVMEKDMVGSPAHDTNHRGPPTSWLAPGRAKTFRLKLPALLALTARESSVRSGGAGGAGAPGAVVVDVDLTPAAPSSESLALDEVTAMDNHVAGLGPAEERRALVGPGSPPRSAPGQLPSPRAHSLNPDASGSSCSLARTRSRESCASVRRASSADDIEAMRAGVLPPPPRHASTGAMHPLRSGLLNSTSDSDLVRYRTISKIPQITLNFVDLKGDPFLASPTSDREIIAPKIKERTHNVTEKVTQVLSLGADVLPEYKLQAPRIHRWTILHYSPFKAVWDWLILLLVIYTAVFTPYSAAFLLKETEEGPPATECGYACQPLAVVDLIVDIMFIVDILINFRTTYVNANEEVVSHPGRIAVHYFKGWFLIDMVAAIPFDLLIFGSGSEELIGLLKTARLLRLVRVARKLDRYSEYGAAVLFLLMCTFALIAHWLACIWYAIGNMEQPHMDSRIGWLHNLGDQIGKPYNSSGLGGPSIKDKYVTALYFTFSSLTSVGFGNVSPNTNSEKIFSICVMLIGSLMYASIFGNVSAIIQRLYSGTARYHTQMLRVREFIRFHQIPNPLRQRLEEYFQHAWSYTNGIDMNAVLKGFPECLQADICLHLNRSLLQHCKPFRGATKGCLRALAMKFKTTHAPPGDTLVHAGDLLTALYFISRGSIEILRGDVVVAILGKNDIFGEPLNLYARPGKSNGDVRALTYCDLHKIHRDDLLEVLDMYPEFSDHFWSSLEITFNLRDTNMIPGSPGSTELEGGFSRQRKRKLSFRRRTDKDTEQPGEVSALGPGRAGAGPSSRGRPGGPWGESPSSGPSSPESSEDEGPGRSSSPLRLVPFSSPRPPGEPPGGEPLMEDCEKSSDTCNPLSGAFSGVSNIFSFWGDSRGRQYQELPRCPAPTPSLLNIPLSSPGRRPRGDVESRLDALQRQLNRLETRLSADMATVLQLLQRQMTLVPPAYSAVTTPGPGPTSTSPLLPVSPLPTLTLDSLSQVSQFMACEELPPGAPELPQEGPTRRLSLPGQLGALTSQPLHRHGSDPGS

T3 sequence (P08684 whole entry): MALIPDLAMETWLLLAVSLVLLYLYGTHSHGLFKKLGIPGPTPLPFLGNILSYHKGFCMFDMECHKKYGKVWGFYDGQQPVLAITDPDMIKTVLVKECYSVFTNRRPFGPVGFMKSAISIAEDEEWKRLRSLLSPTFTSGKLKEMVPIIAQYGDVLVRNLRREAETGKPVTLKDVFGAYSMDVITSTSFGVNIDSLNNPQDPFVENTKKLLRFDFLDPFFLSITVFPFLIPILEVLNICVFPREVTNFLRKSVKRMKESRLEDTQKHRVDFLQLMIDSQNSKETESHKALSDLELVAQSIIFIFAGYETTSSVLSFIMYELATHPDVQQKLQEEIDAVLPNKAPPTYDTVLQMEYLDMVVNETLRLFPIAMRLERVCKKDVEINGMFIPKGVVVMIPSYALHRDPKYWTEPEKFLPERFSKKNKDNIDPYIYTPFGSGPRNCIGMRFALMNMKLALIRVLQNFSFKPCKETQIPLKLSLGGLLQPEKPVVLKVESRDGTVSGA

Work on `N#Cc1ccc2cc1Oc1cccc(c1)-c1ccccc1N1CCC(NCc3cncn3C2)C1=O` (stereo unspecified) yielded an IC50 [1] of 0.06 nM, an IC50 [2] of 1.3 nM and an EC50 [3] of 0.58 nM. It also gave a half-life [4] of 52.8 min, a Vd [4] of 0.61 L/kg and a clearance [4] of 8 mL/min/kg. The EC50 [5] was 0.67 nM, the IC50 [6] was 0.032 nM and the IC50 [7] was < 0.05 µM. For the same compound, the IC50 [8] was 810 nM.

For `N#Cc1ccc2cc1Oc1ccc(Br)c(c1)CN1CCC(NCc3cncn3C2)C1=O` (stereo unspecified), the IC50 [2] was 1.4 nM, the EC50 [3] was 1 nM and the half-life [4] was 96 min. It also gave a Vd [4] of 0.53 L/kg, a clearance [4] of 3.2 mL/min/kg and an EC50 [5] of 1.6 nM. For the same compound, the IC50 [6] was 0.19 nM, the IC50 [7] was 6.1 µM and the IC50 [8] was 9200 nM.

With `CN1Cc2cncn2Cc2ccc(C#N)c(c2)Oc2ccc3cccc(c3c2)N2CCC1C2=O` (stereo unspecified) the IC50 [2] was 4.9 nM, the half-life [4] was 606 min and the Vd [4] was 0.21 L/kg. For the same compound, the clearance [4] was 0.26 mL/min/kg, the IC50 [6] was 39 nM and the IC50 [7] was 5 µM. It also gave an IC50 [8] of 2200 nM.

With `N#Cc1ccc(Cn2cncc2CN[C@H]2CCN(Cc3cccc(Cl)c3)C2=O)cc1` the half-life [9] was 66 min, the bioavailability [10] was 81% and the bioavailability [11] was 81%. The IC50 [7] was 1 µM, the half-life ([12]; in vivo) was 66 min and the Vd ([12]; in vivo, read-out: Vdss) was 0.45 L/kg. It also gave a clearance ([12]; plasma, read-out: Clp) of 5.8 mL/min/kg.

With `N#Cc1ccc2cc1Oc1cc(Cl)cc(c1)CN1CCC(NCc3cncn3C2)C1=O` (stereo unspecified) the IC50 [13] was 6.4 nM, the IC50 [2] was 23 nM and the IC50 [8] was > 20000 nM.

Compound `N#Cc1ccc2cc1Oc1ccc3c(c1)[C@@H](CCO3)N1CC[C@H](NCc3cncn3C2)C1=O` has an IC50 [6] of 1.8 nM.

Work on `N#Cc1ccc2cc1Oc1ccc3cccc(c3c1)N1CC[C@@H](NCc3cncn3C2)C1=O` yielded an IC50 [2] of 1.6 nM and an IC50 [6] of 4.4 nM.

`CN1CCc2cncn2Cc2ccc(C#N)c(c2)Oc2ccc3cccc(c3c2)N2CC[C@@H]1C2=O` showed an IC50 [6] of 0.57 nM.

With `N#Cc1ccc2cc1Oc1cccc(c1)CN1CC[C@@H](NCc3cncn3C2)C1=O` the EC50 [14] was 13 nM, the EC50 [5] was 6.1 nM and the IC50 [6] was 0.66 nM. It also gave an IC50 [15] of 2 nM.

Work on `N#Cc1ccc2cc1Oc1ccc3c(c1)[C@@H](CCO3)N1CC[C@@H](NCc3cncn3C2)C1=O` yielded a Vd [16] of 0.34 L/kg, a half-life [16] of 54 min and a clearance [17] of 5.5 mL/min/kg. For the same compound, the IC50 [6] was 0.063 nM.

In the case of `N#Cc1ccc2cc1Oc1ccc3cccc(c3c1)N1CCN(CC1=O)Cc1cncn1C2`, the IC50 [6] is reported as 0.29 nM.

Compound `N#Cc1ccc2cc1Oc1ccc3cccc(c3c1)N1CC[C@H](NC(=O)Cc3cncn3C2)C1=O` has an IC50 [18] of 8.1 µM, a half-life [4] of 102 min and a Vd [4] of 0.19 L/kg. The clearance [4] was 1.5 mL/min/kg and the IC50 [6] was 6.8 nM.

`N#Cc1ccc2cc1Oc1ccc3c(c1)[C@H](CC3)N1CC[C@H](NCc3cncn3C2)C1=O` showed an IC50 [6] of 93 nM.

`N#Cc1ccc2cc1Oc1ccc3cccc(c3c1)N1CC[C@@H](NC(=O)Cc3cncn3C2)C1=O` gave an IC50 [6] of 13 nM.

`N#Cc1ccc2cc1Oc1cccc(c1)CN1CC[C@H](NCc3cncn3C2)C1=O` showed an IC50 [13] of 13 nM and an IC50 [2] of 54 nM.

With `CN1CCc2cncn2Cc2ccc(C#N)c(c2)Oc2ccc3cccc(c3c2)N2CC[C@H]1C2=O` the half-life [4] was 114 min, the Vd [4] was 0.25 L/kg and the clearance [4] was 1.4 mL/min/kg. The IC50 [6] was 0.21 nM.

For `N#Cc1ccc2cc1Oc1ccc3c(c1)[C@@H](CC3)N1CC[C@@H](NCc3cncn3C2)C1=O`, the IC50 [19] was 10.4 µM, the half-life [4] was 102 min and the Vd [4] was 0.27 L/kg. It also gave a clearance [4] of 2.1 mL/min/kg, an IC50 [6] of 0.22 nM and an IC50 [7] of 6.6 µM.

`N#Cc1ccc2cc1Oc1ccc3c(c1)[C@@H](CCC3)N1CC[C@H](NCc3cncn3C2)C1=O` showed an IC50 [2] of 1.5 nM, an EC50 [3] of 4.4 nM and an EC50 [5] of 3 nM. It also gave an IC50 [6] of 0.21 nM and an IC50 [8] of 2200 nM.

`N#Cc1ccc2cc1Oc1ccc3c(c1)[C@H](CC3)N1CC[C@@H](NCc3cncn3C2)C1=O` gave an IC50 [19] of 14.8 µM, a half-life [4] of 252 min and a Vd [4] of 0.5 L/kg. For the same compound, the clearance [4] was 1.3 mL/min/kg, the IC50 [6] was 41 nM and the IC50 [7] was 2.8 µM.

`N#Cc1ccc2cc1Oc1ccc3cccc(c3c1)N1CC[C@H](NCc3cncn3C2)C1=O` showed an EC50 [3] of 130 nM, an EC50 [5] of 48 nM and an IC50 [6] of 3.8 nM.

Compound `CN1Cc2cncn2Cc2ccc(C#N)c(c2)Oc2ccc3c(c2)C(CC3)N2CCC1C2=O` (stereo unspecified) has an IC50 [20] of 2600 nM, an IC50 [2] of 1.4 nM and an IC50 [6] of 0.64 nM. The IC50 [8] was > 20000 nM.

Compound `N#Cc1ccc2cc1Oc1cccc(c1)C(c1cccc(Cl)c1)N1CCC(NCc3cncn3C2)C1=O` (single isomer, unassigned; diastereomer A) has an IC50 [13] of 210 nM, an IC50 [2] of 25 nM and an IC50 [8] of 820 nM.

For `CC1c2ccc(C#N)c(c2)Oc2cccc(c2)CN2CCC(NCc3cncn31)C2=O` (single isomer, unassigned; diastereomer A), the IC50 [2] was 170 nM, the IC50 [6] was 74 nM and the IC50 [8] was > 20000 nM.

For `N#Cc1ccc2cc1Oc1cccc(c1)C(c1ccccc1)N1CCC(NCc3cncn3C2)C1=O` (single isomer, unassigned; diastereomer B), the IC50 [13] was 34 nM, the IC50 [2] was 10 nM and the IC50 [8] was 5800 nM.

For `N#Cc1ccc2cc1Oc1cccc(c1)C(c1cccc(Cl)c1)N1CCC(NCc3cncn3C2)C1=O` (single isomer, unassigned; diastereomer B), the IC50 [2] was 2.5 nM, the IC50 [6] was 200 nM and the IC50 [8] was 7000 nM.

`CC1c2ccc(C#N)c(c2)Oc2cccc(c2)CN2CCC(NCc3cncn31)C2=O` (single isomer, unassigned; diastereomer B) showed an IC50 [19] of 6.1 µM, an IC50 [2] of 1.9 nM and a half-life [4] of 46.8 min. The Vd [4] was 0.69 L/kg, the clearance [4] was 12 mL/min/kg and the IC50 [6] was 0.87 nM.

In the case of `N#Cc1ccc2cc1Oc1cccc(c1)C(c1ccccc1)N1CCC(NCc3cncn3C2)C1=O` (stereo in doubt; 26A), the IC50 [2] is reported as 58 nM, the IC50 [6] is reported as 230 nM and the IC50 [8] is reported as 1600 nM.

Work on `N#Cc1ccc2cc1Oc1ccc3cccc(c3c1)N1CCC(NCCc3cncn3C2)C1=O` (stereo in doubt; 66) yielded an IC50 [19] of 0.6 µM, a Vd [16] of 0.57 L/kg and a bioavailability [16] of 92%. For the same compound, the half-life [16] was 120 min, the EC50 [3] was 7.5 nM and the clearance [17] was 3.9 mL/min/kg. It also gave an EC50 [5] of 4.3 nM, an IC50 [6] of 0.32 nM and an IC50 [7] of 6 µM. The IC50 [15] was 0.19 nM.

`N#Cc1ccc2cc1Oc1ccc3cccc(c3c1)N1CCC(NCCc3cncn3C2)C1=O` (stereo in doubt; 67) gave an IC50 [6] of 0.44 nM.

For `N#Cc1ccc2cc1Oc1ccc3c(c1)[C@@H](CCC3)N1CC[C@@H](NCc3cncn3C2)C1=O` [(1R,5R)-30-OXO-19-OXA-2,6,10,12-TETRAAZAHEXACYCLO[18.6.2.1^{2,5}.1^{14,18}.0^{8,12}.0^{23,27}]TRIACONTA-8,10,14(29),15,17,20(28),21,23(27)-OCTAENE-17-CARBONITRILE (STRUCTURAL MIX)], the IC50 [2] was < 1 nM, the EC50 [14] was 0.25 nM and the half-life [4] was 28.8 min. For the same compound, the Vd [4] was 0.36 L/kg, the clearance [4] was 7.3 mL/min/kg and the EC50 [5] was 0.18 nM. The IC50 [6] was 0.054 nM and the IC50 [8] was 390 nM.
